Data from ChEMBL document CHEMBL2384906, “Biological activity, design, synthesis and structure activity relationship of some novel derivatives of curcumin containing sulfonamides” (Eur J Med Chem, 2013).
In brackets after ≈: the same amount, converted by molar mass. Activity calls are given as the source filed them. The calls are words filed in the database; no cut-off is given here.

Tests used:
Aspergillus flavus [1] = assay: Antifungal activity against Aspergillus flavus MTCC 1021 assessed as zone of inhibition at 80 uM after 48 hrs by disc diffusion method; format: functional; conditions: MTCC 1021, 48 h, read-out: IZ
Outline: (§1)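 Spores from 4-day potato dextrose agar cultures, suspended in sterile water at 1.5 × 10⁵ CFU/mL. 0.2 mL was spread on potato dextrose agar. 5 mm filter-paper discs soaked with test compound were laid on the lawn. Incubation was 48 h at 28 °C, then the inhibition zone was measured in mm. Fluconazole was the positive control and acetone the negative control.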

Salmonella typhi [2] = assay: Antimicrobial activity against Salmonella typhi ATCC 23564 assessed as diameter of inhibition zone at 80 uM after 24 hrs by Kirby -Baur disc diffusion method; format: functional, Salmonella enterica subsp. enterica serovar Typhi; conditions: Salmonella enterica, ATCC 23564, 24 h; read-out: DIZ
Curvularia lunata [3] = assay: Antifungal activity against Curvularia lunata MTCC 581 assessed as zone of inhibition at 20 uM after 48 hrs by disc diffusion method; format: functional; conditions: MTCC 581, 48 h, read-out: IZ; outline: as §1
Trichoderma viride [4] = assay: Antifungal activity against Trichoderma viride MTCC 1107 after 48 hrs; format: functional; conditions: MTCC 1107, 48 h
Aspergillus flavus [5] = assay: Antifungal activity against Aspergillus flavus MTCC 1021 assessed as zone of inhibition at 40 uM after 48 hrs by disc diffusion method; format: functional; outline: as §1
Staphylococcus aureus [6] = assay: Antimicrobial activity against Staphylococcus aureus ATCC 11632 assessed as diameter of inhibition zone at 80 uM after 24 hrs by Kirby -Baur disc diffusion method; format: functional; conditions: ATCC 11632, 24 h, read-out: DIZ
Outline: (§2)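 Kirby-Bauer disc diffusion was used. Acetone stocks (160 µM) were serially doubled down to 80, 40 and 20 µM. 4 µL of each went onto 5 mm sterile paper discs, which were dried 30 min at 50 °C. Inoculum was 1.5 × 10⁸ CFU/mL diluted to 3 × 10² CFU/mL, and 50 µL was spread on Mueller-Hinton agar. After 24 h at 37 °C the inhibition-zone diameter was measured. Ciprofloxacin served as positive control.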

Bacillus cereus [7] = assay: Antimicrobial activity against Bacillus cereus MTCC 7350 assessed as diameter of inhibition zone at 80 uM after 24 hrs by Kirby -Baur disc diffusion method; format: functional; conditions: MTCC 7350, 24 h, read-out: DIZ; outline: as §2
HeLa = assay: Cytotoxicity against human HeLa cells after 24 hrs by MTT assay; format: functional, cell-based
Outline: (§3)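 The MTT assay seeded 5 × 10⁴ cells per well and grew them 24 h in RPMI 1640 with compound at 2.5–200 µM. Medium without cells was the blank and adriamycin the positive control. MTT was added for 4 h at 37 °C, formazan was solubilised, and absorbance was read at 570 nm. IC50 is the concentration that cuts viability 50% against untreated cells.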

Pseudomonas aeruginosa [8] = assay: Antimicrobial activity against Pseudomonas aeruginosa ATCC 15499 after 24 hrs by broth micro serial dilution method; format: functional; conditions: ATCC 15499, 24 h
Outline: (§4)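 This was broth microdilution in autoclaved Mueller-Hinton broth. 150 µL of compound per well was serially diluted […], and 50 µL of test organism was added. Plates were incubated 24 h at 37 °C and optical density was read.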

HCT-116 = assay: Cytotoxicity against human HCT116 cells after 24 hrs by MTT assay; format: functional, cell-based; outline: as §3
Trichoderma viride [9] = assay: Antifungal activity against Trichoderma viride MTCC 1107 assessed as zone of inhibition at 40 uM after 48 hrs by disc diffusion method; format: functional; conditions: MTCC 1107, 48 h, read-out: IZ; outline: as §1
Salmonella typhi [10] = assay: Antimicrobial activity against Salmonella typhi ATCC 23564 assessed as diameter of inhibition zone at 40 uM after 24 hrs by Kirby -Baur disc diffusion method; format: functional, Salmonella enterica subsp. enterica serovar Typhi; conditions: Salmonella enterica, ATCC 23564, 24 h; read-out: DIZ
Curvularia lunata [11] = assay: Antifungal activity against Curvularia lunata MTCC 581 assessed as zone of inhibition at 80 uM after 48 hrs by disc diffusion method; format: functional; conditions: MTCC 581, 48 h, read-out: IZ; outline: as §1
Bacillus cereus [12] = assay: Antimicrobial activity against Bacillus cereus MTCC 7350 after 24 hrs by broth micro serial dilution method; format: functional; conditions: MTCC 7350, 24 h; outline: as §4
Escherichia coli [13] = assay: Antimicrobial activity against Escherichia coli ATCC 35218 assessed as diameter of inhibition zone at 80 uM after 24 hrs by Kirby -Baur disc diffusion method; format: functional; conditions: ATCC 35218, 24 h, read-out: DIZ; outline: as §2
HepG2 = assay: Cytotoxicity against human HepG2 cells after 24 hrs by MTT assay; format: functional, cell-based; outline: as §3
Aspergillus niger [14] = assay: Antifungal activity against Aspergillus niger MTCC 1108 assessed as zone of inhibition at 20 uM after 48 hrs by disc diffusion method; format: functional; outline: as §1
Trichoderma viride [15] = assay: Antifungal activity against Trichoderma viride MTCC 1107 assessed as zone of inhibition at 80 uM after 48 hrs by disc diffusion method; format: functional; conditions: MTCC 1107, 48 h, read-out: IZ; outline: as §1
Aspergillus flavus [16] = assay: Antifungal activity against Aspergillus flavus MTCC 1021 after 48 hrs; format: functional; conditions: MTCC 1021, 48 h
Aspergillus niger [17] = assay: Antifungal activity against Aspergillus niger MTCC 1108 assessed as zone of inhibition at 80 uM after 48 hrs by disc diffusion method; format: functional; conditions: MTCC 1108, 48 h, read-out: IZ; outline: as §1
Escherichia coli [18] = assay: Antimicrobial activity against Escherichia coli ATCC 35218 assessed as diameter of inhibition zone at 40 uM after 24 hrs by Kirby -Baur disc diffusion method; format: functional; conditions: ATCC 35218, 24 h, read-out: DIZ; outline: as §2
Pseudomonas aeruginosa [19] = assay: Antimicrobial activity against Pseudomonas aeruginosa ATCC 15499 assessed as diameter of inhibition zone at 20 uM after 24 hrs by Kirby -Baur disc diffusion method; format: functional; conditions: ATCC 15499, 24 h, read-out: DIZ; outline: as §2
Pseudomonas aeruginosa [20] = assay: Antimicrobial activity against Pseudomonas aeruginosa ATCC 15499 assessed as diameter of inhibition zone at 80 uM after 24 hrs by Kirby -Baur disc diffusion method; format: functional; conditions: ATCC 15499, 24 h, read-out: DIZ; outline: as §2
Staphylococcus aureus [21] = assay: Antimicrobial activity against Staphylococcus aureus ATCC 11632 assessed as diameter of inhibition zone at 20 uM after 24 hrs by Kirby -Baur disc diffusion method; format: functional; conditions: ATCC 11632, 24 h, read-out: DIZ; outline: as §2
QG-56 = assay: Cytotoxicity against human QG56 cells after 24 hrs by MTT assay; format: functional, cell-based; outline: as §3
Staphylococcus aureus [22] = assay: Antimicrobial activity against Staphylococcus aureus ATCC 11632 assessed as diameter of inhibition zone at 40 uM after 24 hrs by Kirby -Baur disc diffusion method; format: functional; conditions: ATCC 11632, 24 h, read-out: DIZ; outline: as §2
Escherichia coli [23] = assay: Antimicrobial activity against Escherichia coli ATCC 35218 after 24 hrs by broth micro serial dilution method; format: functional; conditions: ATCC 35218, 24 h; outline: as §4
Bacillus cereus [24] = assay: Antimicrobial activity against Bacillus cereus MTCC 7350 assessed as diameter of inhibition zone at 40 uM after 24 hrs by Kirby -Baur disc diffusion method; format: functional; conditions: MTCC 7350, 24 h, read-out: DIZ; outline: as §2
Salmonella typhi [25] = assay: Antimicrobial activity against Salmonella typhi ATCC 23564 assessed as diameter of inhibition zone at 20 uM after 24 hrs by Kirby -Baur disc diffusion method; format: functional, Salmonella enterica subsp. enterica serovar Typhi; conditions: Salmonella enterica, ATCC 23564, 24 h; read-out: DIZ
Salmonella typhi [26] = assay: Antimicrobial activity against Salmonella typhi ATCC 23564 after 24 hrs by broth micro serial dilution method; format: functional, Salmonella enterica subsp. enterica serovar Typhi; conditions: Salmonella enterica, ATCC 23564, 24 h
Aspergillus flavus [27] = assay: Antifungal activity against Aspergillus flavus MTCC 1021 assessed as zone of inhibition at 20 uM after 48 hrs by disc diffusion method; format: functional; outline: as §1
Aspergillus niger [28] = assay: Antifungal activity against Aspergillus niger MTCC 1108 assessed as zone of inhibition at 40 uM after 48 hrs by disc diffusion method; format: functional; outline: as §1
Escherichia coli [29] = assay: Antimicrobial activity against Escherichia coli ATCC 35218 assessed as diameter of inhibition zone at 20 uM after 24 hrs by Kirby -Baur disc diffusion method; format: functional; conditions: ATCC 35218, 24 h, read-out: DIZ; outline: as §2
Aspergillus niger [30] = assay: Antifungal activity against Aspergillus niger MTCC 1108 after 48 hrs; format: functional; conditions: MTCC 1108, 48 h
Curvularia lunata [31] = assay: Antifungal activity against Curvularia lunata MTCC 581 after 48 hrs; format: functional; conditions: MTCC 581, 48 h
Pseudomonas aeruginosa [32] = assay: Antimicrobial activity against Pseudomonas aeruginosa ATCC 15499 assessed as diameter of inhibition zone at 40 uM after 24 hrs by Kirby -Baur disc diffusion method; format: functional; conditions: ATCC 15499, 24 h, read-out: DIZ; outline: as §2
Staphylococcus aureus [33] = assay: Antimicrobial activity against Staphylococcus aureus ATCC 11632 after 24 hrs by broth micro serial dilution method; format: functional; conditions: ATCC 11632, 24 h; outline: as §4
Curvularia lunata [34] = assay: Antifungal activity against Curvularia lunata MTCC 581 assessed as zone of inhibition at 40 uM after 48 hrs by disc diffusion method; format: functional; conditions: MTCC 581, 48 h, read-out: IZ; outline: as §1
Trichoderma viride [35] = assay: Antifungal activity against Trichoderma viride MTCC 1107 assessed as zone of inhibition at 20 uM after 48 hrs by disc diffusion method; format: functional; conditions: MTCC 1107, 48 h, read-out: IZ; outline: as §1
Bacillus cereus [36] = assay: Antimicrobial activity against Bacillus cereus MTCC 7350 assessed as diameter of inhibition zone at 20 uM after 24 hrs by Kirby -Baur disc diffusion method; format: functional; conditions: MTCC 7350, 24 h, read-out: DIZ; outline: as §2
Mus musculus = assay: Antiinflammatory activity in mouse assessed as inhibition of carrageenan-induced increase in paw volume at 200 mg/kg administered 1 hr prior to carrageenan challenge measured after 3 hrs relative to control; format: functional
Outline: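 Mice were fasted 2 h and placed in groups of five. Controls received saline i.p. Phenylbutazone was given at 100 mg/kg i.p., curcumin at 200 mg/kg i.p., and derivatives at 200 mg/kg. After 1 h, 0.1 mL of 1% carrageenan in saline was injected subplantar into the right hind paw. Paw volume was followed by plethysmometer for 3 h, and % inhibition was calculated as (Vc − Vt)/Vc × 100.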

`COc1cc(/C=C/C(CC(/C=C/c2ccc(O)c(OC)c2)=N/c2ccc(S(=O)(=O)Nc3cc(C)on3)cc2)=N\c2ccc(S(=O)(=O)Nc3cc(C)on3)cc2)ccc1O` was tested, and the zone of inhibition at 80 µM (Aspergillus flavus [1]) was 9 mm, the zone of inhibition at 80 µM (Salmonella typhi [2]) was 29 mm and the zone of inhibition at 20 µM (Curvularia lunata [3]) was 9 mm. The MIC (Trichoderma viride [4]) was 40 µM (≈ 33.6 µg/mL), the “inhibition zone (IZ)” value (Aspergillus flavus [5]) was “inactive” and the zone of inhibition at 80 µM (Staphylococcus aureus [6]) was 24 mm. For the same molecule, the zone of inhibition at 80 µM (Bacillus cereus [7]) was 21 mm, the IC50 (HeLa) was 100 µM and the MIC (Pseudomonas aeruginosa [8]) was 40 µM (≈ 33.6 µg/mL). It also gave an IC50 (HCT-116) of 100 µM, a zone of inhibition at 40 µM (Trichoderma viride [9]) of 11 mm and a zone of inhibition at 40 µM (Salmonella typhi [10]) of 26 mm. For the same molecule, the zone of inhibition at 80 µM (Curvularia lunata [11]) was 11 mm, the MIC (Bacillus cereus [12]) was 40 µM (≈ 33.6 µg/mL) and the zone of inhibition at 80 µM (Escherichia coli [13]) was 23 mm. For the same molecule, the IC50 (HepG2) was 100 µM, the “inhibition zone (IZ)” value (Aspergillus niger [14]) was “inactive” and the zone of inhibition at 80 µM (Trichoderma viride [15]) was 13 mm. It also gave an MIC (Aspergillus flavus [16]) greater than 80 µM, a zone of inhibition at 80 µM (Aspergillus niger [17]) of 10 mm and a zone of inhibition at 40 µM (Escherichia coli [18]) of 21 mm. It also gave a zone of inhibition at 20 µM (Pseudomonas aeruginosa [19]) of 16 mm, a zone of inhibition at 80 µM (Pseudomonas aeruginosa [20]) of 26 mm and a zone of inhibition at 20 µM (Staphylococcus aureus [21]) of 17 mm. The IC50 (QG-56) was 100 µM, the zone of inhibition at 40 µM (Staphylococcus aureus [22]) was 21 mm and the MIC (Escherichia coli [23]) was 20 µM (≈ 16.8 µg/mL). It also gave a zone of inhibition at 40 µM (Bacillus cereus [24]) of 16 mm, a zone of inhibition at 20 µM (Salmonella typhi [25]) of 18 mm and an MIC (Salmonella typhi [26]) of 40 µM (≈ 33.6 µg/mL). The “inhibition zone (IZ)” value (Aspergillus flavus [27]) was “inactive”, the “inhibition zone (IZ)” value (Aspergillus niger [28]) was “inactive” and the zone of inhibition at 20 µM (Escherichia coli [29]) was 18 mm. For the same molecule, the MIC (Aspergillus niger [30]) was greater than 80 µM, the MIC (Curvularia lunata [31]) was 40 µM (≈ 33.6 µg/mL) and the zone of inhibition at 40 µM (Pseudomonas aeruginosa [32]) was 21 mm. The MIC (Staphylococcus aureus [33]) was 40 µM (≈ 33.6 µg/mL), the zone of inhibition at 40 µM (Curvularia lunata [34]) was 10 mm and the zone of inhibition at 20 µM (Trichoderma viride [35]) was 9 mm. The zone of inhibition at 20 µM (Bacillus cereus [36]) was 11 mm and the inhibition in vivo at 200 mg/kg (Mus musculus) was 8%.
